This note sets out measurements from ChEMBL document CHEMBL1157268, “ent-Labdane diterpenoids from Andrographis paniculata” (2006).

For one assay, the system named is Aspergillus niger. Put plainly: Antimicrobial activity against Aspergillus niger at 10 ug/ml by disk diffusion assay. The assay is classed as functional, organism-based. Summed up:
(§1)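 Qualitative screen on agar plates: each diterpenoid applied to disks at 10 µg/mL and tested in parallel against eight strains (B. subtilis, S. aureus, E. coli, M. luteus, S. lutea, C. albicans, C. sake, A. niger). Growth inhibition was scored as a clear inhibition zone around the disk, with zone diameter in mm as the read-out.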
Background: A growth-free zone around the sample is the usual read-out of agar diffusion tests.

In a further assay the test system is Staphylococcus aureus. In words: Antimicrobial activity against Staphylococcus aureus at 10 ug/ml by disk diffusion assay. Type of assay: functional, organism-based. In a few lines: as §1
Another assay has as its system Candida albicans. Put plainly: Antimicrobial activity against Candida albicans at 10 ug/ml by disk diffusion assay. Type of assay: functional, organism-based. In a few lines:
as §1

In the next assay the test system is Bacillus subtilis. In words: Antimicrobial activity against Bacillus subtilis at 10 ug/ml by disk diffusion assay. The assay is classed as functional. As to conditions: for zone of inhibition at 10 µg/mL: read-out: IZ. In a few lines: as §1
The next assay relates to [Candida] sake. In words: Antimicrobial activity against Candida sake at 10 ug/ml by disk diffusion assay. The assay is classed as functional, organism-based. In a few lines:
as §1

Another assay deals with Micrococcus luteus. In words: Antimicrobial activity against Micrococcus luteus at 10 ug/ml by disk diffusion assay. The assay is classed as functional, organism-based. Summed up:
as §1

A further assay deals with Escherichia coli. Put plainly: Antimicrobial activity against Escherichia coli at 10 ug/ml by disk diffusion assay. The assay is classed as functional, organism-based. Summed up: as §1

The source made the active and inactive calls. No cut-off for these calls is given here.

As for `C=C1CC[C@@H]2C(C)(C)[C@H](O[C@@H]3O[C@H](CO)[C@@H](O)[C@H](O)[C@H]3O)CC[C@@]2(C)[C@@H]1CCC1=CCOC1=O`, the outcome (with Aspergillus niger; in the assay on Staphylococcus aureus; with Candida albicans; in the assay with Bacillus subtilis; in assay [Candida] sake; with Micrococcus luteus) was inactive. Besides, the result with Escherichia coli was inactive.
Regarding `C=C1CC[C@@H]2[C@](C)(CO)[C@H](O)CC[C@@]2(C)[C@@H]1C[C@@H](O)C1C(=O)OC[C@H]1O` (stereo not given in full), the result (with Aspergillus niger; with Staphylococcus aureus; with Candida albicans; in the assay on Bacillus subtilis; in assay [Candida] sake; in the assay with Micrococcus luteus) was inactive. Besides, the outcome in the assay with Escherichia coli was inactive.
Turning to `C=C1CC[C@H]2[C@@](C)(CCC[C@@]2(C)C(=O)O[C@@H]2O[C@H](CO)[C@@H](O)[C@H](O)[C@H]2O)[C@@H]1CC/C(=C/CO)CO`, the result (in the assay on Aspergillus niger; in the assay on Staphylococcus aureus; with Candida albicans; in the assay on Bacillus subtilis; in assay [Candida] sake; in the assay on Micrococcus luteus) was inactive. The result in the assay on Escherichia coli was inactive.
As for `C=C1CC[C@@H]2[C@](C)(CO[C@@H]3O[C@H](CO)[C@@H](O)[C@H](O)[C@H]3O[C@@H]3OC[C@](O)(CO)[C@H]3O)CCC[C@@]2(C)[C@@H]1CCC1=CCOC1=O`, the result (in the assay with Aspergillus niger; with Staphylococcus aureus; with Candida albicans; in the assay on Bacillus subtilis; in assay [Candida] sake; with Micrococcus luteus) was inactive. Further, the outcome in the assay with Escherichia coli was inactive.
Turning to `C=C1CC[C@@H]2[C@](C)(CO)[C@H](O)CC[C@@]2(C)[C@@H]1CCC1=CCOC1=O`, the outcome (in the assay with Aspergillus niger; in the assay with Staphylococcus aureus; in the assay with Candida albicans; with Bacillus subtilis; in assay [Candida] sake; in the assay on Micrococcus luteus) was inactive. In addition, the result in the assay on Escherichia coli was inactive.
As for `C=C1CC[C@@H]2[C@](C)(CO)[C@H](O)CC[C@@]2(C)[C@@H]1/C=C/C1=CCOC1=O`, the outcome (with Aspergillus niger; in the assay on Staphylococcus aureus; in the assay on Candida albicans; in assay [Candida] sake; with Micrococcus luteus; in the assay on Escherichia coli) was inactive. In addition, the zone of inhibition at 10 µg/mL with Bacillus subtilis was 7 mm.
With `C=C1CC[C@@H]2[C@](C)(CO)[C@H](O)CC[C@@]2(C)[C@@H]1C[C@@H](O)C1=CCOC1=O`, the outcome (in the assay on Aspergillus niger; with Staphylococcus aureus; in the assay on Candida albicans; in assay [Candida] sake; in the assay on Micrococcus luteus; with Escherichia coli) was inactive. Besides, in the assay on Bacillus subtilis, the zone of inhibition at 10 µg/mL worked out at 7 mm.
For `C=C1CCC2C(C)(CO)C(O)CCC2(C)C1/C=C/C1=CC(C2(CCC3=CCOC3=O)C(=C)CCC3C(C)(CO)C(O)CCC32C)OC1=O` (stereo not given), the outcome (in the assay with Aspergillus niger; in the assay on Staphylococcus aureus; in the assay on Candida albicans; in the assay with Bacillus subtilis; in assay [Candida] sake; in the assay with Micrococcus luteus) was inactive. Moreover, in the assay on Escherichia coli, the result was inactive.
Take `C=C1CC[C@@H]2[C@](C)(CO)[C@H](O[C@@H]3O[C@H](CO)[C@@H](O)[C@H](O)[C@H]3O)CC[C@@]2(C)[C@@H]1C/C=C1/C(=O)OC[C@H]1O`: the result (in the assay on Aspergillus niger; in the assay on Staphylococcus aureus; with Candida albicans; in the assay on Bacillus subtilis; in assay [Candida] sake; in the assay with Micrococcus luteus) was inactive. The result in the assay on Escherichia coli was inactive.
Regarding `C=C1CC[C@@H]2[C@](C)(CO[C@@H]3O[C@H](CO)[C@@H](O)[C@H](O)[C@H]3O)CCC[C@@]2(C)[C@@H]1CCC1=CCOC1=O`, the outcome (in the assay on Aspergillus niger; in the assay with Staphylococcus aureus; with Candida albicans; in the assay with Bacillus subtilis; in assay [Candida] sake; in the assay on Micrococcus luteus) was inactive. Also, the result in the assay with Escherichia coli was inactive.
Take `C=C1CC[C@@H]2[C@](C)(CO)[C@H](O)CC[C@@]2(C)[C@@H]1C/C=C1/C(=O)OC[C@H]1O`: the result (in the assay with Aspergillus niger; in the assay with Staphylococcus aureus; in the assay on Candida albicans; in the assay with Bacillus subtilis; in assay [Candida] sake; in the assay with Micrococcus luteus) was inactive. Further, the outcome with Escherichia coli was inactive.
For the molecule `C=C1CC[C@@H]2[C@](C)(CO)[C@H](O)CC[C@@]2(C)[C@@H]1C/C=C1\C(=O)OCC1O` (stereo not given in full) [ISOANDROGRAPHOLIDE], the result (in the assay on Aspergillus niger; with Staphylococcus aureus; with Candida albicans; in assay [Candida] sake; with Micrococcus luteus; in the assay with Escherichia coli) was inactive. Besides, the zone of inhibition at 10 µg/mL in the assay on Bacillus subtilis was 7 mm.
Take `C=C1CC[C@@H]2[C@](C)(CO[C@@H]3O[C@H](CO)[C@@H](O)[C@H](O)[C@H]3O)[C@H](O)CC[C@@]2(C)[C@@H]1/C=C/C1=CCOC1=O`: the outcome (in the assay with Aspergillus niger; with Staphylococcus aureus; with Candida albicans; in the assay on Bacillus subtilis; in assay [Candida] sake; with Micrococcus luteus) was inactive. In addition, the result with Escherichia coli was inactive.
With `C[C@]1(CO)[C@H]2CC[C@]3(CO3)[C@@H](CCC3=CCOC3=O)[C@]2(C)CC[C@H]1O`, the result (with Aspergillus niger; with Staphylococcus aureus; in the assay with Candida albicans; in the assay with Bacillus subtilis; in assay [Candida] sake; in the assay on Micrococcus luteus) was inactive. Also, the result in the assay on Escherichia coli was inactive.
For the molecule `C[C@]1(CO)[C@H]2CC[C@H](CO)[C@@H](CCC3=CCOC3=O)[C@]2(C)CC[C@H]1O`, the result (with Aspergillus niger; in the assay on Staphylococcus aureus; with Candida albicans; with Bacillus subtilis; in assay [Candida] sake; in the assay with Micrococcus luteus) was inactive. The outcome in the assay with Escherichia coli was inactive.
Regarding `C=C1CC[C@@H]2[C@](C)(CO)CCC[C@@]2(C)[C@@H]1CCC1=CCOC1=O` [ANDROGRAPANIN], the result (with Aspergillus niger; in the assay with Staphylococcus aureus; in the assay with Candida albicans; in assay [Candida] sake; in the assay on Micrococcus luteus; with Escherichia coli) was inactive. The zone of inhibition at 10 µg/mL in the assay on Bacillus subtilis was 7 mm.
With `C=C1CC[C@@H]2[C@](C)(CO)[C@H](O)CC[C@@]2(C)[C@@H]1C(O)/C=C1\CCOC1=O` (stereo not given in full), the outcome (in the assay with Aspergillus niger; with Staphylococcus aureus; in the assay on Candida albicans; in the assay with Bacillus subtilis; in assay [Candida] sake; in the assay with Micrococcus luteus) was inactive. Moreover, the outcome with Escherichia coli was inactive.
As for `C=C1CC[C@H]2[C@@](C)(CC[C@@H](O)[C@@]2(C)CO)[C@@H]1C(=O)/C=C1\CCOC1=O`, the outcome (with Aspergillus niger; in the assay on Staphylococcus aureus; in the assay on Candida albicans; in the assay on Bacillus subtilis; in assay [Candida] sake; in the assay on Micrococcus luteus) was inactive. For the same molecule, in the assay with Escherichia coli, the result was inactive.
In the case of `C=C1CC[C@@H]2[C@](C)(CO[C@@H]3O[C@H](CO)[C@@H](O)[C@H](O)[C@H]3O)[C@H](O)CC[C@@]2(C)[C@@H]1C/C=C1/C(=O)OC[C@H]1O`, the result (with Aspergillus niger; in the assay with Staphylococcus aureus; with Candida albicans; in the assay with Bacillus subtilis; in assay [Candida] sake; with Micrococcus luteus) was inactive. The outcome in the assay with Escherichia coli was inactive.
Take `C=C1CC[C@@H]2[C@](C)(CO[C@@H]3O[C@H](CO)[C@@H](O)[C@H](O)[C@H]3O)[C@H](O)CC[C@@]2(C)[C@@H]1CCC1=CCOC1=O`: the outcome (in the assay on Aspergillus niger; with Staphylococcus aureus; in the assay on Candida albicans; in the assay on Bacillus subtilis; in assay [Candida] sake; in the assay with Micrococcus luteus) was inactive. In addition, in the assay with Escherichia coli, the result was inactive.
